# Measurements: ChEMBL document CHEMBL4130635, “2,4-Diaminoquinazolines as Dual Toll-like Receptor (TLR) 7/8 Modulators for the Treatment of Hepatitis B Virus” (J Med Chem, 2018)
# Active and inactive are the calls of the source. No cut-off for these calls is given here.
# What was measured:
# Plasma [1] = assay: Effect on cytokine profile in C57BL/6J mouse plasma assessed as IL-12p70 levels at 0.3 mg/kg, po by multiplex assay (reference value: 560 pg/ml); type: functional
# Outline: (§1)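 Single oral gavage in 20% HP-β-CD to healthy C57BL/6 mice, groups of 15 at 0.3, 1, 3, 10 or 30 mg/kg. Three mice per group sacrificed at 0.5, 1, 2, 4 or 7 h. Plasma and liver cytokines by multiplex, maximum level reported, rounded to nearest multiple of 5.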
# Liver [2] = assay: Effect on cytokine profile in C57BL/6J mouse liver assessed as IFNgamma levels at 30 mg/kg, po by multiplex assay; type: functional; outline: as §1
# Cynomolgus monkey [3] = assay: Activation of monocytes in cynomolgus monkey plasma assessed as upregulation of MCP1 levels at 30 mg/kg, po after 24 hrs by Luminex assay (reference value: 385 pg/ml); type: functional, Macaca fascicularis
# Cynomolgus monkey [4] = assay: Induction of G-CSF in cynomolgus monkey plasma at 9 mg/kg, po after 24 hrs by Luminex assay (reference value: 85 pg/ml); type: functional, Macaca fascicularis
# Outline: (§2)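 Healthy cynomolgus monkeys given single oral doses of 1, 3, 9 and 30 mg/kg, with a 2-week wash-out planned between doses. Systemic cytokine levels in plasma were sampled at 0.5, 1, 2, 4, 9 and 24 h postdose.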
# Cynomolgus monkey [5] = assay: Induction of IFNalpha levels in cynomolgus monkey plasma at 30 mg/kg, po after 24 hrs by ELISA; type: functional, Macaca fascicularis; outline: as §2
# Liver [6] = assay: Induction of IFNalpha levels in C57BL/6J mouse liver at 1 mg/kg, po by ELISA (reference value: 30 pg/g); type: functional
# [7] = molecular target: T1, TLR7 and TLR8 (Homo sapiens) (UniProt Q9NYK1+Q9NR97); assay: Agonist activity at TLR7/8 in human PBMCs co-cultured with primary human hepatocytes infected with HBV genotype C for 12 days assessed as increase in TNFalpha levels up to 5 uM measured after 42 days
# T1 sequence (Q9NYK1 whole entry, looked up, one chain of several): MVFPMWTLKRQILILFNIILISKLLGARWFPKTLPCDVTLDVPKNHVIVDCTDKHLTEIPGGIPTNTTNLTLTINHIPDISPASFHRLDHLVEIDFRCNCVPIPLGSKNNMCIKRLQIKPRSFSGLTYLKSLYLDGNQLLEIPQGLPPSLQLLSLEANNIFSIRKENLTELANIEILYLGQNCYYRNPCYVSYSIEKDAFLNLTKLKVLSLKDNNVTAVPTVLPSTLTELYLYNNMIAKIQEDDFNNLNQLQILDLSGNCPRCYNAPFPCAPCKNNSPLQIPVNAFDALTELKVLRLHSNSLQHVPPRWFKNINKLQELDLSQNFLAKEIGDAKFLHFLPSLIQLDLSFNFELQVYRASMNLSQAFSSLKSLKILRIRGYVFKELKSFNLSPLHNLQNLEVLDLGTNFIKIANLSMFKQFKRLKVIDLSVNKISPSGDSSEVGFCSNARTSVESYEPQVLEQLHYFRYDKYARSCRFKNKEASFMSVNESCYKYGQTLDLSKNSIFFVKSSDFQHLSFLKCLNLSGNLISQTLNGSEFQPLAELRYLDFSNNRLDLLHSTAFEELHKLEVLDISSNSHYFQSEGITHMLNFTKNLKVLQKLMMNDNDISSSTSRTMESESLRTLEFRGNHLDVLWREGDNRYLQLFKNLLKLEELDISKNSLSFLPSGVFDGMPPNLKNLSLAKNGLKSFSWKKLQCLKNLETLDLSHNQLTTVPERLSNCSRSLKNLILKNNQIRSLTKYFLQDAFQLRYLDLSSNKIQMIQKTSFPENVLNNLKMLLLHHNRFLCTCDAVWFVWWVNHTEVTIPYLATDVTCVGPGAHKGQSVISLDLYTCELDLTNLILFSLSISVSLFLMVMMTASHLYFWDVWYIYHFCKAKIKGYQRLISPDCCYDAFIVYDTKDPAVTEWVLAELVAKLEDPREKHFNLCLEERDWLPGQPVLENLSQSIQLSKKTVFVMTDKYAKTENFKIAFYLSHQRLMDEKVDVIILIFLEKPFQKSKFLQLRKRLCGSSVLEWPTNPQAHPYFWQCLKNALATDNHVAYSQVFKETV
# Plasma [8] = assay: Proinflammatory activity in C57BL/6J mouse plasma assessed as TNFalpha levels at 10 mg/kg, po by multiplex assay (reference value: 70 pg/ml); type: functional
# [9] = Protein binding in cynomolgus monkey plasma fraction at 5 uM after 4.5 hrs LC-MS/MS-based rapid equilibrium dialysis method; type: ADME, cell-free, Macaca fascicularis; settings: read-out: PPB (converted)
# [10] = AUC (0 to last) in C57BL/6J mouse plasma at 30 mg/kg, po by LC-MS analysis; type: ADME, organism-based; design: dose 30 mg/kg, time 0 - last, route oral
# Outline: (§3)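 Healthy C57BL/6 mice were dosed once by mouth at 0.3, 1, 3, 10 or 30 mg/kg in 20% HP-β-CD, in groups of 15 per dose. Three mice per group were sacrificed at 0.5, 1, 2, 4 or 7 h, and plasma and liver compound levels were measured by LC–MS. Values were rounded to whole numbers.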
# Cynomolgus monkey [11] = assay: Plasma concentration in cynomolgus monkey at 3 mg/kg, po by LC-MS analysis; type: ADME, organism-based, Macaca fascicularis; settings: in vivo
# [12] = molecular target: Alpha-1A adrenergic receptor; assay: Inhibition of alpha-1A adrenergic receptor (unknown origin)
# Liver [13] = assay: Proinflammatory activity in C57BL/6J mouse liver assessed as IL-1beta levels at 1 mg/kg, po by multiplex assay; type: functional
# [14] = AUC (0 to last) in C57BL/6J mouse plasma at 10 mg/kg, po by LC-MS analysis; type: ADME, organism-based; design: dose 10 mg/kg, route oral, time 0 - last; outline: as §3
# [15] = AUC (0 to last) in cynomolgus monkey plasma at 30 mg/kg, po by LC-MS analysis; type: ADME, organism-based, Macaca fascicularis; design: dose 30 mg/kg, route oral, time 0 - last
# Outline: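 Healthy cynomolgus monkeys received single oral doses of 1, 3, 9 and 30 mg/kg, with a 2-week wash-out between doses. Systemic compound concentrations were measured by LC–MS at 0.25, 0.5, 1, 2, 4, 8 and 24 h postdose.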
# [16] = molecular target: T1, TLR7 and TLR8 (Homo sapiens); assay: Agonist activity at TLR7/8 in human PBMCs co-cultured with primary human hepatocytes infected with HBV genotype C for 12 days assessed as increase in IL-12p70 levels up to 5 uM measured after 42 days
# Cynomolgus monkey [17] = assay: Effect on cytokine profile in cynomolgus monkey plasma assessed as IL-15 levels at 3 mg/kg, po after 24 hrs by Luminex assay (reference value: 20 pg/ml); type: functional, Macaca fascicularis; outline: as §2
# Liver [18] = assay: Induction of IFNalpha levels in C57BL/6J mouse liver at 3 mg/kg, po by ELISA (reference value: 30 pg/g); type: functional
# Cynomolgus monkey [19] = assay: Effect on cytokine profile in cynomolgus monkey plasma assessed as IP10 levels at 1 mg/kg, po after 24 hrs by Luminex assay (reference value: 18.5 pg/ml); type: functional, Macaca fascicularis; outline: as §2
# [20] = molecular target: T2, Toll-like receptor 8 (Homo sapiens) (UniProt Q9NR97); assay: Agonist activity at human TLR8 expressed in HEK293 cells assessed as induction of receptor activation incubated for 6 hrs by NF-kappaB-luciferase reporter gene assay; type: cell-based
# T2 sequence (whole entry): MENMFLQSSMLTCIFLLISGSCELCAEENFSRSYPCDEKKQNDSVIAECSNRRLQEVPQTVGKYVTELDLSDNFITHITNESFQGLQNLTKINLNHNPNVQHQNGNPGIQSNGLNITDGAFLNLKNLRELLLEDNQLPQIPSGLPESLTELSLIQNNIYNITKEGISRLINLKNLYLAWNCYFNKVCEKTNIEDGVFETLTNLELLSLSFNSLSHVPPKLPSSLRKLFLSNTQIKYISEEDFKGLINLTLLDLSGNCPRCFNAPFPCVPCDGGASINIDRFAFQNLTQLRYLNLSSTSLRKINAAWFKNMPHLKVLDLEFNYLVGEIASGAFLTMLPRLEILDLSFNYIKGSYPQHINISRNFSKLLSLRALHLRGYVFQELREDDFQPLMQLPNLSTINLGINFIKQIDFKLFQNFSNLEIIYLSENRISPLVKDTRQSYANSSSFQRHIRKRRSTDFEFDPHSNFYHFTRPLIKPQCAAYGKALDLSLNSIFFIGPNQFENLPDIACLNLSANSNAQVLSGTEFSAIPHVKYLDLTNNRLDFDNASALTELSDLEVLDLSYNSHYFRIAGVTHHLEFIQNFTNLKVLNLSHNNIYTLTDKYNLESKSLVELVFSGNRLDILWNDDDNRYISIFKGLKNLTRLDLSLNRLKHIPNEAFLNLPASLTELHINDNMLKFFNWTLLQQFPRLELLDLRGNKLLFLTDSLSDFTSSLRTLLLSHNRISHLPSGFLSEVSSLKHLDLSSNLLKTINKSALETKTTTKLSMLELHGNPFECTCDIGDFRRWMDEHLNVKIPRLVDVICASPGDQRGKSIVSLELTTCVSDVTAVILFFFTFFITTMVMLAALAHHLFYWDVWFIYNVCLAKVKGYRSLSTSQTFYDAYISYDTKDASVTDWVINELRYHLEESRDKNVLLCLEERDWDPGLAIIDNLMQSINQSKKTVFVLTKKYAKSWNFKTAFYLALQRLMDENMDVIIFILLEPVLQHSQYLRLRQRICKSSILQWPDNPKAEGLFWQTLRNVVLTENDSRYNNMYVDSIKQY
compound,measurement,setting,value
CCC[C@@H](CCO)Nc1nc(N)nc2c(F)cccc12,Activity,Plasma [1],470 pg/mL
same,Activity,Liver [2],700 pg/g
same,Activity,Cynomolgus monkey [3],>10000 pg/mL
same,Activity,Cynomolgus monkey [4],825 pg/mL
same,Activity,Cynomolgus monkey [5],>51200 pg/mL
same,Activity,Liver [6],215 pg/g
same,Activity,[7],Active
same,Activity,Plasma [8],>10000 pg/mL
same,"fraction unbound at 4.5 h, 5 µM",[9],0.46
same,AUC(0-t),[10],679 ng·h/mL
same,Cp,Cynomolgus monkey [11],14 ng/mL
same,IC50,[12],> 10 µM
same,Activity,Liver [13],16445 pg/g
same,AUC(0-t),[14],141 ng·h/mL
same,AUC(0-t),[15],5200 ng·h/mL
same,Activity,[16],Active
same,Activity,Cynomolgus monkey [17],60 pg/mL
same,Activity,Liver [18],765 pg/g
same,Activity,Cynomolgus monkey [19],1690 pg/mL
same,MEC,[20],0.16 µM
